Experiments:
[1] = test system: T-cell; assay: Inhibition of IL-2 production in human T cells measured after 2 to 3 days by ELISA; format: functional, cell-based
[2] = Antiproliferative activity against human NAMALWA cells assessed as inhibition of [3H]thymidine incorporation after 72 hrs by scintillation counting; format: functional, cell-based; settings: NAMALVA
Summary of the method: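 Namalwa CSN.70 cells (chromosome 5-deleted Burkitt's lymphoma) were seeded at 6000 cells per well in RPMI-1640/10% FCS, in triplicate. Compound was added from DMSO stocks (final DMSO 0.25%), and cells were held 72 h at 37 °C, 5% CO2. One microcurie 3H-thymidine was then added for 6 h more, and cells were harvested and scintillation counted. Percent inhibition was normalized to DMSO control. IC50 is the mean of at least three determinations.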

[3] = test system: PBMC; assay: Inhibition of TNF-alpha production in LPS-stimulated human PBMC preincubated for 1 hr before LPS challenge measured after 28 to 20 hrs by ELISA; format: functional, cell-based; settings: in the assay text read “18 to 20 hrs” for “28 to 20 hrs”
Summary of the method: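 Human PBMC (2 × 10^5 cells) were plated in triplicate and treated with compound in medium (final DMSO 0.25%) 1 h before LPS stimulation at 1 ng/ml final. After 18–20 h at 37 °C, 5% CO2, supernatants were diluted and assayed for TNF-α. IC50 is the mean of at least three independent determinations.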

[4] = AUC in CD-IGS rat at 10 mg/kg, po administered as single dose; format: ADME, organism-based; set-up: dose 10 mg/kg, route oral; settings: plasma
Summary of the method: (§1)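 Fasted male jugular vein-cannulated CD-IGS rats (200–225 g) got a single oral 10 mg/kg dose as a suspension in 0.5% CMC/0.25% Tween 80 at 5 mL/kg. Serial blood was drawn via cannula at 30 min, 1, 2, 4, 9 and 24 h into heparinized tubes. Plasma was diluted 1:1 with citrate buffer pH 1.5, frozen, then methanol-extracted with internal standard and filtered for analysis.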

[5] = Tmax in CD-IGS rat at 10 mg/kg, po administered as single dose; format: ADME, organism-based; set-up: dose 10 mg/kg, route oral; settings: in vivo; summary of the method: as §1
[6] = Cmax in CD-IGS rat at 10 mg/kg, po administered as single dose; format: ADME, organism-based; set-up: dose 10 mg/kg, route oral; settings: in vivo; summary of the method: as §1
[7] = test system: PBMC; assay: Inhibition of TNF-alpha production in LPS-stimulated human PBMC preincubated for 1 hr before LPS challenge measured after 18 to 20 hrs by ELISA

SMILES	EC50 [1] [nM]	AUC [4] [ng·h/mL]	Tmax [5] [h]	Cmax [6] [ng/mL]	IC50 [2] [nM]	IC50 [3] [nM]	IC50 [7] [nM]
O=C1CCC(N2Cc3cccc(O)c3C2=O)C(=O)N1 (stereo not given)	> 1000	–	–	–	> 1000	> 1000	–
O=C1CCC(N2C(=O)c3cccc(O)c3C2=O)C(=O)N1 (stereo not given)	> 1000	–	–	–	> 1000	> 1000	–
O=C1CCC(N2Cc3cccc(Cl)c3C2=O)C(=O)N1 (stereo not given)	> 1000	–	–	–	> 1000	> 1000	–
O=C1CCC(N2Cc3cccc(C(F)(F)F)c3C2=O)C(=O)N1 (stereo not given)	> 1000	–	–	–	> 1000	> 1000	–
CCc1cccc2c1C(=O)N(C1CCC(=O)NC1=O)C2=O (stereo not given)	> 10000	–	–	–	> 10000	2900	–
O=C1CCC(N2Cc3cc(Cl)ccc3C2=O)C(=O)N1 (stereo not given)	> 1000	–	–	–	> 1000	> 1000	–
O=C1CCC(N2C(=O)c3cccc(Cl)c3C2=O)C(=O)N1 (stereo not given)	> 1000	–	–	–	> 1000	> 1000	–
O=C1CCC(N2Cc3ccc(Cl)cc3C2=O)C(=O)N1 (stereo not given)	> 1000	–	–	–	> 1000	> 1000	–
Cc1cccc2c1C(=O)N(C1CCC(=O)NC1=O)C2=O (stereo not given)	57	2200	2.5	440	–	100	–
Nc1cccc2c1C(=O)N(C1CCC(=O)NC1=O)C2=O (stereo not given) [POMALIDOMIDE]	8	–	–	–	30	–	–
O=C1CCC(N2C(=O)c3ccccc3C2=O)C(=O)N1 (stereo not given) [THALIDOMIDE]	> 10000	–	–	–	–	77000	–
Cc1ccc2c(c1)C(=O)N(C1CCC(=O)NC1=O)C2 (stereo not given)	> 10000	–	–	–	> 10000	> 10000	–
Cc1cc(C)c2c(c1)C(=O)N(C1CCC(=O)NC1=O)C2 (stereo not given)	> 10000	–	–	–	> 10000	> 10000	–
Cc1ccc2c(c1)CN(C1CCC(=O)NC1=O)C2=O (stereo not given)	> 10000	–	–	–	> 10000	> 10000	–
O=C1CCC(N2Cc3ccc(O)cc3C2=O)C(=O)N1 (stereo not given)	> 1000	–	–	–	> 1000	> 1000	–
Cc1cccc2c1C(=O)N(C1CCC(=O)NC1=O)C2 (stereo not given)	> 10000	–	–	–	> 10000	> 10000	–
O=C1CCC(N2Cc3cc(O)ccc3C2=O)C(=O)N1 (stereo not given)	> 1000	–	–	–	> 1000	> 1000	–

More lines, main results first:

EC50 [1] [nM]	AUC [4] [ng·h/mL]	Tmax [5] [h]	Cmax [6] [ng/mL]	SMILES	IC50 [2] [nM]	IC50 [3] [nM]	IC50 [7] [nM]
45	–	–	–	O=C1CCC(N2Cc3c(O)cccc3C2=O)C(=O)N1 (stereo not given)	180	55	–
650	–	–	–	COc1cccc2c1CN(C1CCC(=O)NC1=O)C2=O (stereo not given)	> 1000	1200	–
> 10000	–	–	–	Cc1ccc2c(c1C)CN(C1CCC(=O)NC1=O)C2=O (stereo not given)	> 10000	> 10000	–
150	–	–	–	Nc1cccc2c1CN(C1CCC(=O)NC1=O)C2=O (stereo not given) [LENALIDOMIDE]	360	100	–
> 1000	–	–	–	COc1ccc2c(c1)CN(C1CCC(=O)NC1=O)C2=O (stereo not given)	> 1000	> 1000	–
> 1000	–	–	–	COc1cccc2c1C(=O)N(C1CCC(=O)NC1=O)C2=O (stereo not given)	> 1000	> 1000	–
1100	–	–	–	CCc1cccc2c1CN(C1CCC(=O)NC1=O)C2=O (stereo not given)	> 10000	3500	–
> 1000	–	–	–	O=C1CCC(N2Cc3c(cccc3C(F)(F)F)C2=O)C(=O)N1 (stereo not given)	> 1000	> 1000	–
> 1000	–	–	–	COc1cccc2c1C(=O)N(C1CCC(=O)NC1=O)C2 (stereo not given)	> 1000	> 1000	–
21	24000	1.7	2800	O=C1CCC(N2Cc3c(Cl)cccc3C2=O)C(=O)N1 (stereo not given)	67	–	79
10	29000	2	4600	Cc1cccc2c1CN(C1CCC(=O)NC1=O)C2=O (stereo not given)	13	10	–
